# Assay results as given in the EternaBench riboswitch data.
# Test system: MS2 coat protein
# Experiment: apparent Kd, MS2 coat protein; higher = weaker binding; RNA-MaP array; FMN 200 µM where present
# Summary of the method: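 SNAP-549-labelled MS2 coat protein, doubled from 0.7 or 1.5 nM to 3 µM, was titrated over designs transcribed by stalled E. coli RNA polymerase on Illumina sequencing-chip clusters. Titrations were run without and then with constant ligand in 100 mM Tris-HCl pH 7.5, 80 mM KCl, 4 mM MgCl2, BSA, DTT, yeast tRNA and Tween-20. The apparent Kd is the median of filtered per-cluster fits to green signal normalised to red-channel RNA signal and control-cluster median Fmax.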
# [1] = designed as: ON switch for flavin mononucleotide, no ligand
# [2] = ligand present: flavin mononucleotide, designed as: ON switch for flavin mononucleotide
# [3] = designed as: OFF switch for flavin mononucleotide, no ligand
# [4] = ligand present: flavin mononucleotide, designed as: OFF switch for flavin mononucleotide
Sequence,apparent Kd [1],apparent Kd [2],apparent Kd [3],apparent Kd [4]
CCGGAAACGGGUAGCCUGACAUGAGGAUCACCCAUGUAAUCCGAGGAUAUGGAUCCUAAUUGGAUCCAGAAGGUGGCAGGCUAC,0.463 µM,0.127 µM,–,–
CCGGAAACGGGUAGCUCACAUGAGGAUCACCCAUGUAAAACACAGGAUAUGGAUCCUAAUUGGAUCCAGAAGGGUGUGAGCUAC,0.0401 µM,0.0236 µM,–,–
CCGGAAACGGGUAGCUGUACAUGAGGAUCACCCAUGUGAUCAGAGGAUAUGGAUCCUAAUUGGAUCCAGAAGGCUGUCAGCUAC,0.119 µM,0.0291 µM,–,–
CCGGAAACGGGUAGCUGUACAUGAGGAUCACCCAUGUGAUCAUAGGAUAUGGAACCUAAUUGGUUCCAGAAGGAUGUCAGCUAC,0.237 µM,0.598 µM,–,–
CCGGAAACGGGUAGCUGUACAUGAGGAUCACCCAUGUGAUCAUAGGAUAUGGAUCCUAAUUGGAUCCAGAAGGAUGUCAGCUAC,0.163 µM,0.58 µM,–,–
CCGGAAACGGGUAGCUGUACAUGAGGAUCACCCAUGUGAUCAUAGGAUAUGGAUGGUAAUUCCAUCCAGAAGGAUGUCAGCUAC,0.216 µM,0.715 µM,–,–
CCGGAAAUAGAGGAUAUAGGACUGGAUACAGUCCUAGAAGGCUAUACAUGAGGAUCACCCAUGUGUCCUACCGG,–,–,0.0157 µM,0.044 µM
CCGGAAAUGUAGGAUAUAGGAGUCGAUAGACACCUAGAAGGGCAUACAUGAGGAUCACCCAUGUGUCCUACCGG,–,–,0.0137 µM,0.0158 µM
CCGUAAGAGCGGACAUGAGGAUCACCCAUGUAAGAGUCAUCCAGAAGGUCAGCGCUAAAUGGAAUGAAGGAUAUGGAGUGGGUC,0.668 µM,0.357 µM,–,–
CCGUCCCGGCUGCAGCUCGGUAACAUGAGGAUCACCCAUGUCAAGGAUAUAACCAUACUCGAUCGUUAGAAGGUGACAGGGUCC,–,–,0.175 µM,0.107 µM
CCGUGGCAAGGAUAUACAUAGGAGAGGAAGGCAAGAGGAGGACAUGAGGAUCACCCAUGUAGAAGGUGCAGAUC,–,–,0.0738 µM,0.0678 µM
CCUAAAAGGAAGGAUAUGCUAGACGAAAGUCUAGCAGAAGGUCCUACAUGAGGAUCACCCAUGUGUCCUAUAGG,–,–,0.0485 µM,0.0594 µM
CCUAGUUGGUAAGGAUAUCCUACACUGUUCUGACCCGUGCGAGCUACAUGAGGAUCACCCAUGUGGGAGAAGGUGCGUCAACGC,–,–,0.0182 µM,0.0179 µM
CCUAUGUGAGGAUAUGUCUGGUCUUCUUUUGUUUUUUACAGACAGAAGGCACAUGAGGAUCACCCAUGUCAGAC,–,–,0.0168 µM,0.0244 µM
CCUCACAGAGGAUAUACGUCCACUGAACCCAUGAGGUUGCCACAUGAGGAUCACCCAUGUAGAAGGCUGUGCUG,–,–,0.0201 µM,0.0429 µM
CCUCCACAUGAGGAUCACCCAUGUCAGGAUAUCGCGCGCGCGUUUUCGGUCUUUCGCGCGAGAAGGGACGACUG,–,–,0.0344 µM,0.0545 µM
CCUCCCUGAGGAUAUCCACCCUCAUACAUGAGGAUCACCCAUGUUCAACCCUGGGUUCCCGGAGAAGGCAGAUUUC,–,–,0.115 µM,0.134 µM
CCUCGACAUGAGGAUCACCCAUGUUAGGAUAUGGGAGCGGGAAUUUGAGUAUUCGUACCCAGAAGGAACAGUUA,–,–,0.0426 µM,0.096 µM
CCUCUACAUGAGGAUCACCCAUGUGAGGAUAUCUCGGAGCAACCACUUAAGGCGCUCCAGAGAAGGCACGUGUA,–,–,0.0206 µM,0.0289 µM
CCUCUACAUGAGGAUCACCCAUGUGAGGAUAUGCGAGGCGCACUCGAUGAGCGCGCCGGUAGAAGGCAUGUGGU,–,–,0.024 µM,0.055 µM
CCUGUAAUCCUAUAGGCUUGUUACAUGAGGAUCACCCAUGUCAAGGAUAUAACGUUAAGCUCAUGUUAGAAGGUGACAUGUGGU,–,–,0.164 µM,0.0586 µM
CCUUAGUCAGGAUAUACAUGAGGAUCACCCAUGUAAAAUUUUAAUUUAAUUUUAAGGUGUAGAAGGGACCACCC,–,–,0.0263 µM,0.0226 µM
CCUUCACAUGAGGAUCACCCAUGUCCUAGUCCGUCAGGAUAUAGCCCGCAUCCGCUGUGGCUAGAAGGGACUGCUG,0.141 µM,0.235 µM,–,–
CCUUUAUUUUCAGGAUAUCCGUUUAGGUAGAUAACAUGAGGAUCACCCAUGUCCAUGUUGUAAGUGGAGAAGGGAAAGAGUGGG,0.182 µM,0.12 µM,–,–
CCUUUGAAGAUCCUAAAUUUCGACAUGAGGAUCACCCAUGUGCAGGAUAUCGUGCCAGUGAUGUGCGAGAAGGGCAGUCUCUGC,–,–,0.0646 µM,0.0739 µM
CCUUUGUCAGGAUAUCAGAACACGCCCGUAGGGAGUGCAAAUGAGAAGGGACAUGAGGAUCACCCAUGUACAGA,–,–,0.0332 µM,0.114 µM
CGAAACUACGAGAAGGACAUGUGGUCCUUCAGUUACAUGAGGAUCACCCAUGUAGGAUAUCGUAGUUUCAGGAUCGUGAGAUCC,–,–,0.0587 µM,0.0166 µM
CGACACAUGAGGGUCUCCCAUGACAUGAGGAUCACCCAUGUGCAGGAUAUACGUGUGAUGGUAUAGUAGAAGGGCACUCUAUGU,–,–,0.0416 µM,0.058 µM

Sequence,apparent Kd [1],apparent Kd [2],apparent Kd [3],apparent Kd [4]
CGACAUUUAGGAUAUACGGUUAUUGAGGUUUUUGUUAGUCGACAUGAGGAUCACCCAUGUAGAAGGAAAUGAGU,–,–,0.0346 µM,0.0494 µM
CGACGUUGAGAGAAGGAGUAAAAUACAUGAGGAUCACCCAUGUCAGGUGCUAGGAUAUCUUCGCGUGGCAGGGUCGGCCCGUGU,0.066 µM,0.0143 µM,–,–
CGACUGUGAGGAUAUGGUGAGUAGUGCCUGAGCGCUGCUCACCAGAAGGCACAUGAGGAUCACCCAUGUAUAGC,–,–,0.0417 µM,0.165 µM
CGAGCUCGUGUGAGGAUAUACCUAUGGAUACAUAGGUAGAAGGCACAUGAGGAUCACCCAUGUCCUAGAGCUCG,–,–,0.092 µM,0.679 µM
CGAGUUUUUGAGAAGGCAUAUUAUAAUAGUGUCCAUGUUUACAUGAGGAUCACCCAUGUUUAGUAUGAGGAUAUCAGUAUGUCG,–,–,0.00801 µM,0.0111 µM
CGAUAACAUAGUUAUCCGUAGCGAACAUGAGGAUCACCCAUGUAGGAUAUGUUACUAAACUAGUAACAGAAGGACAUGAGUAUU,–,–,0.154 µM,0.407 µM
CGAUAAUAUAGUUAUCCGUAGCGAACAUGAGGAUCACCCAUGUAGGAUAUGUUACUAAACUAGUAACAGAAGGACAUGAGUCUU,–,–,0.0285 µM,0.178 µM
CGAUAUAUGAAGGGCGAAAGCCCACAUGAGGAUCACCCAUGUAGAAGGCGAGCCGCAACGCGGCUCGAGGAUAUAUAGUAUACA,–,–,0.00724 µM,0.00852 µM
CGAUAUGAUGCAGGAUAUCUAUCUUGAAUGAGGAGAGAAGGGCAAACCGAGACAUAAGCCUUAUUACAUGAGGAUCACCCAUGU,–,–,0.0104 µM,0.00938 µM
CGAUAUUAUGCAGGAUAUCUCCCUUGAAUGCGGAGAGAAGGGCAUAGGGAGACAUACGCCUUAUUACAUGAGGAUCACCCAUGU,–,–,0.0094 µM,0.00829 µM
CGAUGAGGUGUGAGGAUAUCGUGUUCGAAAGAACGUGAGAAGGCACAUGAGGAUCACCCAUGUGAACCUUGUCG,–,–,0.0169 µM,0.0188 µM
CGAUGUUAUGCAGGAUAUCUCUCUUGAUUGAGGAGAGAAGGGCAUAGGGAGACAUACGCCUUAUUACAUGAGGAUCACCCAUGU,–,–,0.00947 µM,0.00785 µM
CGAUUGGGAGGAUAUGCGUGGAUAGUUUUAUAUAGUAUGUUACAUGAGGAUCACCCAUGUAGAAGGUUCGGUUG,–,–,0.0569 µM,0.0583 µM
CGCAACAUGAGGAUCACCCAUGUUCGCGGGCAAUUUUAGUGCAGAAGGGACAACGAAACGUAGGGUCAGGAUAUGCAUGUGCGC,0.00526 µM,0.00517 µM,–,–
CGCAAGUAUACAUGAGGAUCACCCAUGUCAGAAAGGGUAAUCAGAAGGUACUAUUAGAGAUAGAGUAAGGAUAUGAAAUUUGCG,0.718 µM,0.138 µM,–,–
CGCAAGUCAGGAUAUUCGACUGGUAAAUCUGUGGAUCAGUAGGAGAAGGGACAUGAGGAUCACCCAUGUUUGUU,–,–,0.0286 µM,0.0319 µM
CGCAAGUCAGGAUAUUCGACUGGUCCAUCUGUGGAUCAGUAGGAGAAGGGACAUGAGGAUCACCCAUGUUUGUU,–,–,0.0307 µM,0.0469 µM
CGCACUGAUAGAGGAUAUGUUUAACAUGAGGAUCACCCAUGUGUACAAGGAUCAAUAUAUAAGUAACAGAAGGCUAUUAGUGCG,–,–,0.0139 µM,0.0134 µM
CGCACUUAGCGAGGAUAUGUAAAACAUGAGGAUCACCCAUGUGAUUUAGUAUCAAUUUUAAUGAAACAGAAGGCGCUUAGUGCG,–,–,0.00826 µM,0.00891 µM
CGCAUCUCUACAAUUCCUUCACAUGAGGAUCACCCAUGUAGGGAGGAUAUGCAAGCUUAUUGGCGGCAGAAGGCCCUGCAAUGG,–,–,0.142 µM,0.127 µM
CGCAUGCGUAGUAUUAGUUGCUGACAGGAUAUGACAUGAGGAUCACCCAUGUGAAAUAAGAAGAGUCAGAAGGGUCACGAUGCG,–,–,0.0168 µM,0.00958 µM
CGCCCGUAAGGAUAUACAUGAGGAUCACCCAUGUCGGUAACCGAAGGGCGAUACCUUUGUAGAAGGUACUGCGU,–,–,0.0148 µM,0.0137 µM
CGCGAAAACAUAGGAUAUUGAUACAUGAGGAUCACCCAUGUCAACCAUGAAGCUCGAAUUGUUGACAAGAAGGAUGAGGUCGCG,0.0771 µM,0.0572 µM,–,–
CGCGAACAGGCUAACAUGAGGAUCACCCAUGUGGACUCAUGGUAGGAUAUCGGGAAGGAGGAAACCGAGAAGGGCCGGUGAGCA,0.218 µM,0.0389 µM,–,–
CGCGGACAAGAGAAGGCCAGACCUUGGAACCUAAGGCACCGCUAGGCAUGGAGGAUAUCUUGACAUGAGGAUCACCCAUGUACA,0.109 µM,0.0409 µM,–,–
CGCUAAGAGAACUAUUAGAGAAGACAUGAGGAUCACCCAUGUAGAAGGACAACGGAAUAAACGUUGUAGGAUAUACACUUAGCG,–,–,0.0226 µM,0.017 µM
CGCUAAUAAUUAAUAUUAAUUGUACAGGAUAUGUAACAUGAGGAUCACCCAUGUAUUGGGUUUAAACAGAAGGGUAUAUUAGCG,–,–,0.387 µM,0.0924 µM
